This note sets out measurements from ChEMBL document CHEMBL4145684 (J Med Chem, 2018).

Calls of active or inactive are those of the source. The calls are words filed in the database; no cut-off is given here.

A short description of series [1]: AUC in mouse at 10 mg/kg, po. It counts as ADME, organism-based. The note with it: in vivo. The method, boiled down:
(§1)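 Mouse or rat PK: single intravenous dose 3 mg/kg or oral dose 10 mg/kg, vehicle PEG400/PVP/Tween 80/0.5% CMC in water (9:0.5:0.5:90).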

Series [2] concerns the target T1, Estrogen receptor (Homo sapiens, UniProt P03372).
T1 sequence (P03372 whole entry): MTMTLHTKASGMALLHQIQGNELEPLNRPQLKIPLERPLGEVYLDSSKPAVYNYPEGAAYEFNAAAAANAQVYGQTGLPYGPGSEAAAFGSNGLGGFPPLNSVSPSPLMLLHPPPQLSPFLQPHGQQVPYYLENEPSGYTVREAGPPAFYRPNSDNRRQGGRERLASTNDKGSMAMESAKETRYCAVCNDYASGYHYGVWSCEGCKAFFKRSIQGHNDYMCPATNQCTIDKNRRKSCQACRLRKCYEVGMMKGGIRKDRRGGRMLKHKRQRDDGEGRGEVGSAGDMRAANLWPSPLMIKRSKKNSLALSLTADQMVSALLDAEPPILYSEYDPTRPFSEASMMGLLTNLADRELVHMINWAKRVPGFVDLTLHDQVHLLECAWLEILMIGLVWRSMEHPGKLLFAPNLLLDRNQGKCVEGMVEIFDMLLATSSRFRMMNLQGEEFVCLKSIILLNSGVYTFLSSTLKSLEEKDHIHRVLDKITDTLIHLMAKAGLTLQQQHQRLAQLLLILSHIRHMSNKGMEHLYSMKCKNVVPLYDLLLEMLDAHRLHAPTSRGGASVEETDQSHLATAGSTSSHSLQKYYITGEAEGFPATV
The series can be described thus: Induction of ERalpha degradation in human MCF7 cells in phenol red free RPMI medium containing 5% charcoal dextran-treated FBS incubated for 4 hrs by SP1 and anti-ER rabbit monocolnal antibody based in-cell Western assay.

The test system of series [3] is MCF7. Nature of the series: Antiproliferative activity against human MCF7 cells assessed as reduction in cell proliferation in RPMI containing 10% FBS incubated for 5 days by Cell-titer-Glo assay. It counts as functional, cell-based. The note with it: MCF7, 120 h. The method, boiled down:
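MCF-7 cells, 640/well in RPMI with 10% FBS and 20 mM HEPES, adhered overnight; 10-point 1:5 dilution series (10–0.000005 µM final) for 5 days. CellTiter-Glo luminescence, cell-free medium background subtracted, percent viability vs untreated cells; n ≥ 3.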

Series [4] deals with T1, Estrogen receptor. The series can be described thus: Binding affinity to ERalpha (unknown origin).
In series [5] the test system is Rattus norvegicus. The series can be described thus: Reduction in uterine wet weight in ethynyl estradiol-stimulated CD-IGS rat at 1 mg/kg, po dosed daily for 3 days by gavage followed 15 mins later by 0.1 mg/kg, po ethynyl estradiol and measured 24 hrs after last dose by immature rat uterine wet weight assay. In kind it is functional. In a few lines: (§2)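 Female immature CD-IGS rats, 21 days old on arrival; oral gavage of vehicle or compound daily for 3 days, ethynyl estradiol 0.1 mg/kg orally 15 min after each dose. Day 4, 24 h post-dose, plasma taken, then uterus removed and weighed. Reduction = 100 x (VehicleEE – Cpd)/(VehicleEE – Vehicle).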

Series [6] has as its system Rattus norvegicus. Nature of the series: Reduction in uterine wet weight in ethynyl estradiol-stimulated CD-IGS rat at 10 mg/kg, po dosed daily for 3 days by gavage followed 15 mins later by 0.1 mg/kg, po ethynyl estradiol and measured 24 hrs after last dose by immature rat uterine wet weight assay. In kind it is functional. The method, boiled down: as §2
Series [7] deals with Rattus norvegicus. The series can be described thus: In-vivo inverse agonist activity at ERalpha in CD-IGS rat assessed as reduction in uterine wet weight at 10 mg/kg, po dosed daily for 3 days by gavage and measured 24 hrs after last dose by immature rat uterine wet weight assay relative to basal level. It counts as functional, organism-based. In a few lines:
(§3)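 Immature CD-IGS rats given compound orally for 3 days without ethynyl estradiol (agonist mode); on day 4, 24 h after dosing, uterus removed and weighed; wet weight normalized to total body weight.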

Series [8] is described as follows: Clearance in mouse at 3 mg/kg, iv. The note with it: in vivo. In kind it is ADME, organism-based. The method, boiled down:
as §1

Series [9] is described as follows: Volume of distribution at steady state in mouse at 3 mg/kg, iv. In kind it is ADME, organism-based. The note with it: in vivo, read-out: Vdss. The method, boiled down:
as §1

Series [10] can be described thus: Half life in mouse at 3 mg/kg, iv. It counts as ADME, organism-based. The note with it: in vivo. The method, boiled down: as §1
Series [11] in a line: Cmax in mouse at 10 mg/kg, po. More on the design: dose 10 mg/kg, route oral. The note with it: in vivo. It counts as ADME, organism-based. In a few lines:
as §1

The nature of series [12]: AUC (0 to infinity) in mouse at 10 mg/kg, po. In kind it is ADME, organism-based. More on the design: dose 10 mg/kg, route oral, time infinity. The note with it: in vivo.
Series [13] can be described thus: Oral bioavailability in mouse at 10 mg/kg. It counts as ADME, organism-based. The note with it: in vivo. In a few lines: as §1
Series [14] in a line: Clearance in rat at 3 mg/kg, iv. In kind it is ADME, organism-based. The note with it: in vivo. The method, boiled down:
as §1

Series [15] can be described thus: Volume of distribution at steady state in rat at 3 mg/kg, iv. It counts as ADME, organism-based. The note with it: in vivo, read-out: Vdss. The method, boiled down: as §1
Series [16] in a line: Half life in rat at 3 mg/kg, iv. It counts as ADME, organism-based. The settings on record: in vivo. The method, boiled down:
as §1

Series [17] is described as follows: Cmax in rat at 10 mg/kg, po. The settings on record: in vivo. In kind it is ADME, organism-based. More on the design: dose 10 mg/kg, route oral. The method, boiled down:
as §1

A short description of series [18]: AUC (0 to infinity) in rat at 10 mg/kg, po. The settings on record: in vivo. It counts as ADME, organism-based. More on the design: dose 10 mg/kg, route oral, time infinity.
Series [19] can be described thus: Oral bioavailability in rat at 10 mg/kg. In kind it is ADME, organism-based. The settings on record: in vivo. The method, boiled down:
as §1

In series [20] the test system is MCF7. Nature of the series: Antitumor activity against human MCF7 cells xenografted in nu/nu mouse model of tamoxifen-sensitive breast cancer xenograft implanted with 17beta-estradiol time release pellets assessed as reduction tumor volume at 6 mg/kg, po qd for 4 weeks. In kind it is functional, organism-based. Background: A xenograft is tissue or cells of one species grown in another, often human tumour cells in immunodeficient mice.

Series [21] concerns MCF7. Nature of the series: Antitumor activity against human MCF7 cells xenografted in nu/nu mouse model of tamoxifen-resistant breast cancer xenograft implanted with 17beta-estradiol time release pellets assessed as reduction tumor volume at 60 mg/kg, po qd for 4 weeks. It counts as functional, organism-based. The method, boiled down: (§4)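 Female nu/nu mice with 0.72 mg 60-day 17β-estradiol pellets bearing MCF-7 tumors, pretreated with oral tamoxifen citrate; at ~150-250 mm3 (mean 200 mm3) randomized, tamoxifen stopped, then dosed daily for 4 weeks; tumor volume (length x width2/2) and body weight twice weekly.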

Series [22] in a line: AUC in human MCF7 cells xenografted nu/nu mouse implanted with 17beta-estradiol time release pellets dosed orally once daily for 4 weeks. It counts as ADME, organism-based. The note with it: in vivo, po.
For series [23], the system named is Rattus norvegicus. The series can be described thus: Reduction in uterine wet weight in ethynyl estradiol-stimulated CD-IGS rat at 60 mg/kg, po dosed daily for 3 days by gavage followed 15 mins later by 0.1 mg/kg, po ethynyl estradiol and measured 24 hrs after last dose by immature rat uterine wet weight assay. In kind it is functional. In a few lines: as §2

The subject of series [24] is Rattus norvegicus. Nature of the series: In-vivo agonist activity at ERalpha in CD-IGS rat assessed as increase in uterine wet weight at 60 mg/kg, po dosed daily for 3 days by gavage and measured 24 hrs after last dose by immature rat uterine wet weight assay. In kind it is functional, organism-based. The method, boiled down:
as §3

Series [25] relates to MCF7. The series can be described thus: Antitumor activity against human MCF7 cells xenografted in nu/nu mouse model of tamoxifen-sensitive breast cancer xenograft implanted with 17beta-estradiol time release pellets assessed as reduction tumor volume at 60 mg/kg, po qd for 4 weeks. In kind it is functional, organism-based.
The test system of series [26] is MCF7. The series can be described thus: Antitumor activity against human MCF7 cells xenografted in nu/nu mouse model of tamoxifen-resistant breast cancer xenograft implanted with 17beta-estradiol time release pellets assessed as reduction tumor volume at 120 mg/kg, po qd for 4 weeks. It counts as functional, organism-based. In a few lines:
as §4

In series [27] the test system is Rattus norvegicus. Nature of the series: Reduction in uterine wet weight in ethynyl estradiol-stimulated CD-IGS rat at 200 mg/kg, po dosed daily for 3 days by gavage followed 15 mins later by 0.1 mg/kg, po ethynyl estradiol and measured 24 hrs after last dose by immature rat uterine wet weight assay. In kind it is functional. In a few lines:
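Female immature CD-IGS rats, 21 days old on arrival. Compound or vehicle was given orally by gavage once daily for 3 days, and oral ethynyl estradiol at 0.1 mg/kg followed each dose by 15 min. On day 4, 24 h after dosing, plasma was taken for PK, then the uterus was removed and weighed. % reduction = 100 × (VehicleEE − Cpd)/(VehicleEE − Vehicle).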

As usually defined, the AUC is the area under the concentration-time curve, a measure of exposure. Usually IC50 stands for the concentration at which inhibition is half-maximal. The term clearance denotes the volume of plasma or blood freed of the substance per unit of time. Higher therefore signals a high capacity for elimination. In general, half-life refers to the time in which the quantity being followed falls by half. Lower therefore signals rapid decline. Broadly, the Cmax is the highest concentration seen after dosing. Usually AUC(0-inf) stands for total exposure, with the tail of the curve extrapolated. What is called bioavailability is dose-corrected exposure relative to a reference, in per cent. A higher bioavailability goes with good availability. `CC1=C(c2cccc(O)c2)C(c2ccc(OC[C@H](C)N3CC[C@@H](C)C3)cc2)Oc2ccc(O)cc21` (some centres not stated): in series [1], the AUC was determined as 590 ng·h/mL. The IC50 against Estrogen receptor [2] turned out to be 0.2 nM; in the series with MCF7 [3], 0.2 nM; on Estrogen receptor [4], 5.1 nM. Moreover, the “inhibition (INH)” value in the series with Rattus norvegicus [5] amounted to 99%; with Rattus norvegicus [6], 111%. In addition, the outcome with Rattus norvegicus [7], in the series with MCF7 [20] and in the series on MCF7 [21] was Active. For the same compound, the clearance in [8] came to 38 mL/min/kg; in [14] it was 33 mL/min/kg. Moreover, the Vd was 6.2 L/kg in [9] and 8 L/kg in [15]. The half-life is 3.6 h in series [10] and 2.9 h in series [16]. The Cmax in series [11] came to 100 ng/mL; in [17], 140 ng/mL. Besides, the AUC(0-inf) in [12] is 590 ng·h/mL; in series [18] it was 930 ng·h/mL. Also, the bioavailability in series [13] stood at 13%; in [19] it was 18%. In addition, the AUC at 672 h in series [22] was determined as 4600 ng·h/mL.

Take `CC/C(=C(\c1ccccc1)c1ccc(OCCN(C)C)cc1)c1ccccc1` [TAMOXIFEN]: the “inhibition (INH)” value in the series with Rattus norvegicus [23] came out at 78%. For the same compound, the outcome in the series on Rattus norvegicus [24] and in the series on MCF7 [25] was Active. Besides, the result in the series on MCF7 [26] was inactive.

Regarding `C[C@]12CC[C@@H]3c4ccc(O)cc4C[C@@H](CCCCCCCCC[S+]([O-])CCCC(F)(F)C(F)(F)F)[C@H]3[C@@H]1CC[C@@H]2O` (some centres not stated) [FULVESTRANT], the “inhibition (INH)” value with Rattus norvegicus [27] is on record as 110%.
